12 molecules from ChEMBL document CHEMBL1139721, “Inhibition of P-glycoprotein-mediated multidrug efflux by aminomethylene and ketomethylene analogs of reversins” (Bioorg Med Chem Lett, 2006) can be followed below.

SMILES strings stand for the structures. Peptide text beside a SMILES is read from it. * marks the point of attachment. Cbz = O=C(OCc1ccccc1)*; Boc = CC(C)(C)OC(=O)*; OcHex = C1CCC(O*)CC1; OBn = c1ccc(CO*)cc1; OtBu = CC(C)(C)O*

The term inhibition denotes the relative decrease from the control value, in per cent.

The experiment has as its system K562/R7. The experiment is described as follows: Inhibition of P-glycoprotein-mediated daunorubicin efflux in K562/R7 cells at 10 uM relative to control. The class given is cell-based. The following applies: Homo sapiens. The gist of the method: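 K562/R7 human leukemic cells with high P-glycoprotein expression, 1 million per mL RPMI 1640, incubated 1 h at 37 °C with daunorubicin (10 μM final) with or without inhibitor at 10 µM. Cells washed twice in ice-cold PBS, held on ice, then read by flow cytometry. Activity expressed relative to cyclosporin A (2 μM final, set as 100%). Duplicates, at least three separate experiments; SD reported.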
Turning to `CC(C)(C)OC(=O)N[C@@H](CC(=O)OCc1ccccc1)C(=O)N[C@@H](CCCCNC(=O)OCc1ccccc1)C(=O)OC(C)(C)C` (Boc-Asp(OBn)-Lys(Cbz)-OtBu), the inhibition came out at 72.7%.
The same measure for `CC(C)(C)OC(=O)N[C@@H](CCC(=O)OCc1ccccc1)CN[C@@H](CCCCNC(=O)OCc1ccccc1)C(=O)OC(C)(C)C`: 79.1%; for `CC(C)C(OC(=O)CC[C@H](NCCCC(=O)N[C@@H](CCC(=O)OCc1ccccc1)C(=O)OCc1ccccc1)C(=O)OCc1ccccc1)C(C)C`: 54.7%.
For `O=C(CCC(=O)N[C@@H](CCC(=O)OCc1ccccc1)C(=O)OCc1ccccc1)N[C@@H](CCC(=O)OCc1ccccc1)C(=O)OCc1ccccc1` the value was 93.7%; for `O=C(CCCN[C@@H](CCC(=O)OC1CCCCC1)C(=O)OCc1ccccc1)N[C@@H](CCC(=O)OCc1ccccc1)C(=O)OCc1ccccc1`, 98.3%; for `O=C(CCC(=O)N[C@@H](CCC(=O)OC1CCCCC1)C(=O)OCc1ccccc1)N[C@@H](CCC(=O)OCc1ccccc1)C(=O)OCc1ccccc1`, 94.5%.
`CC(C)(C)OC(=O)N[C@@H](CCC(=O)OC1CCCCC1)C(=O)N[C@@H](CCCCNC(=O)OCc1ccccc1)C(=O)OC(C)(C)C` (Boc-Glu(OcHex)-Lys(Cbz)-OtBu) showed an inhibition of 85.4%.
For `CC(C)(C)OC(=O)N[C@@H](CC(=O)OCc1ccccc1)C(=O)CCC(=O)N[C@@H](CCCCNC(=O)OCc1ccccc1)C(=O)OC(C)(C)C` the value was 86.6%; for `CC(C)(C)OC(=O)N[C@H](CN[C@@H](CCCCNC(=O)OCc1ccccc1)C(=O)OC(C)(C)C)CC(=O)OCc1ccccc1`, 74.1%.
In turn, `CC(C)C(OC(=O)CC[C@H](NC(=O)OC(C)(C)C)C(=O)N[C@@H](CCCCNC(=O)OCc1ccccc1)C(=O)OC(C)(C)C)C(C)C` showed an inhibition of 52.7%.
For `O=C(CCCN[C@@H](CC(=O)OCc1ccccc1)C(=O)OCc1ccccc1)N[C@@H](CCC(=O)OCc1ccccc1)C(=O)OCc1ccccc1` the value was 82.2%.
Take `CC(C)C(OC(=O)CC[C@@H](C(=O)OCc1ccccc1)N(CCCC(=O)N[C@@H](CCC(=O)OCc1ccccc1)C(=O)OCc1ccccc1)CCCC(=O)N[C@@H](CCC(=O)OCc1ccccc1)C(=O)OCc1ccccc1)C(C)C`: the inhibition is 3.35%.
